Laboratory results as given in ChEMBL document CHEMBL1146183, “Replacement of the N-terminal tyrosine residue in opioid peptides with 3-(2,6-dimethyl-4-carbamoylphenyl)propanoic acid (Dcp) results in novel opioid antagonists” (J Med Chem, 2006).

What was measured:
[1] = Selectivity for rat mu opioid receptor over guinea pig kappa opioid receptor
[2] = molecular target: Mu-type opioid receptor (Cavia porcellus) (UniProt P97266); assay: Activity at mu opioid receptor assessed as antagonizing effect against TAPP by GPI assay; format: functional
Chain of Mu-type opioid receptor (Cavia porcellus) (P97266 whole entry): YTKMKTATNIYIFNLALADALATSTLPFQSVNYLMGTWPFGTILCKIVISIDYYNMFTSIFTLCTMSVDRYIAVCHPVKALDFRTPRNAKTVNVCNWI
In short: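 Antagonism of the µ agonist TAPP measured in guinea pig ileum (GPI) preparation; Ke determined, reported as mean of three to six determinations.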

[3] = molecular target: Opioid receptors; mu & delta (Rattus norvegicus) (UniProt P33533+P33535); assay: Selectivity for mu opioid receptor over delta receptor; format: protein assay
Chain of Opioid receptors; mu & delta (Rattus norvegicus) (P33533 whole entry, looked up): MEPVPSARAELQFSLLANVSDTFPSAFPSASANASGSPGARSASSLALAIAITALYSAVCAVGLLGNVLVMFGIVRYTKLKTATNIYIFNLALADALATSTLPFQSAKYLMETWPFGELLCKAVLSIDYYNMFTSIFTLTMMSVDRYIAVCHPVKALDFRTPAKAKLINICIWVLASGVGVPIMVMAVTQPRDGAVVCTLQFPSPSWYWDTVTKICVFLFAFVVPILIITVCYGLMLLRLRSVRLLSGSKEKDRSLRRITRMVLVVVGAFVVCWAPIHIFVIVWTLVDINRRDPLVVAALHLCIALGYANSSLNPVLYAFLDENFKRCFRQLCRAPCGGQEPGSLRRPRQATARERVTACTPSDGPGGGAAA
Chain of Opioid receptors; mu & delta (Rattus norvegicus) (P33535 whole entry, looked up): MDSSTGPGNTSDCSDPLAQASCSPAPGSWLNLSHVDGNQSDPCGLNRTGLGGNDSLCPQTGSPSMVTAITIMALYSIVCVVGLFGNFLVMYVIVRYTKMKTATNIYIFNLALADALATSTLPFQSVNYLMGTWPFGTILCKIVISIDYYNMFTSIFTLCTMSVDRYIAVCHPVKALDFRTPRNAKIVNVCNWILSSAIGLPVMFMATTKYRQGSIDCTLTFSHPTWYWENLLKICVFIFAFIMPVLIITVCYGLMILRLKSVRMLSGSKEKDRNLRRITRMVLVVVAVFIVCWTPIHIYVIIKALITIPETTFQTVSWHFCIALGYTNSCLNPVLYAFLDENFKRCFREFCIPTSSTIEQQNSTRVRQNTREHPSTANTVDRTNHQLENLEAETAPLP

[4] = molecular target: Kappa-type opioid receptor (Cavia porcellus, UniProt P41144); assay: Displacement of [3H]U-69593 from kappa opioid receptor in guinea pig brain membrane; format: cell membranes
Chain of Kappa-type opioid receptor (P41144 whole entry): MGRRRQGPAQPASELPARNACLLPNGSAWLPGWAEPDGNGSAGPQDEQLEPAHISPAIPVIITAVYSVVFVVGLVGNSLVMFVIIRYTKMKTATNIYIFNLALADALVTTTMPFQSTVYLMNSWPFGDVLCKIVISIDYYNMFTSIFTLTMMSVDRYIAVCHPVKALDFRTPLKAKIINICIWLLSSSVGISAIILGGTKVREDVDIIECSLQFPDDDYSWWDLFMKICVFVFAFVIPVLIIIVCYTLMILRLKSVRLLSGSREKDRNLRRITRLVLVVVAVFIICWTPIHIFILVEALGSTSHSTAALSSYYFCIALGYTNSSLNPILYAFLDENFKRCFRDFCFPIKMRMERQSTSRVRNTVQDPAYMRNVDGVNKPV

[5] = molecular target: Delta-type opioid receptor (Rattus norvegicus, UniProt P33533); assay: Displacement of [3H]DSLET from delta opioid receptor in rat brain membrane; format: cell membranes
Chain of Delta-type opioid receptor (P33533 whole entry): as the sequence (P33533 whole entry, looked up) above

[6] = molecular target: Opioid receptor (mu and kappa) (Cavia porcellus) (UniProt P41144+P97266); assay: Ratio of Ke for mu opioid receptor to Ke for kappa opioid receptor; format: protein assay
Chain of Opioid receptor (mu and kappa) (Cavia porcellus) (P41144 whole entry, looked up): as the sequence (P41144 whole entry) above
Chain of Opioid receptor (mu and kappa) (Cavia porcellus) (P97266 whole entry, looked up): as the sequence (P97266 whole entry) above

Mu-type opioid receptor = Mu-type opioid receptor (Rattus norvegicus, UniProt P33535); assay: Displacement of [3H]DAMGO from mu opioid receptor in rat brain membrane; format: cell membranes
Chain of Mu-type opioid receptor (P33535 whole entry): as the sequence (P33535 whole entry, looked up) above

[7] = Ratio of Ke for guinea pig mu opioid receptor to Ke for mouse delta opioid receptor
[8] = molecular target: Kappa-type opioid receptor (Cavia porcellus) (UniProt P41144); assay: Activity at kappa opioid receptor assessed as antagonizing effect against U50,488 by GPI assay; format: functional
Chain of Kappa-type opioid receptor (Cavia porcellus) (P41144 whole entry): as the sequence (P41144 whole entry) above
In short: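 Antagonism of the κ agonist U50,488 measured in guinea pig ileum (GPI) preparation; Ke determined, reported as mean of three to six determinations.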

[9] = molecular target: Delta-type opioid receptor (Mus musculus) (UniProt P32300); assay: Activity at delta opioid receptor assessed as antagonizing effect against DPDPE by MVD assay; format: functional
Chain of Delta-type opioid receptor (Mus musculus) (P32300 whole entry): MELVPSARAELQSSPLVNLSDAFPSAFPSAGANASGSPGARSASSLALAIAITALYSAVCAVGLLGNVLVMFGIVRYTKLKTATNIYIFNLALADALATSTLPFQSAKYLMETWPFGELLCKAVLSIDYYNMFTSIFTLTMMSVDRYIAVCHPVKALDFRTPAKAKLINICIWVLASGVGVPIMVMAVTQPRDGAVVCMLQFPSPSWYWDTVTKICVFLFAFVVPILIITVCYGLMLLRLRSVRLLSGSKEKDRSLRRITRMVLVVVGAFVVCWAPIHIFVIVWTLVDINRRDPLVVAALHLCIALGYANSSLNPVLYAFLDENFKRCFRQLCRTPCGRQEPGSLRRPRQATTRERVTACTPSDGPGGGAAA
In short: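 Antagonism at δ receptors measured in mouse vas deferens (MVD) preparation; Ke determined, reported as mean of three to six determinations.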

Cc1cc(C(N)=O)cc(C)c1CCC(=O)NC1CSSCC(C(N)=O)NC(=O)[C@H](Cc2ccc([N+](=O)[O-])cc2)NC(=O)CNC1=O (stereo in doubt)
Ratio Ki [1]: 345
Ke [2]: 3.92 nM
Ratio Ki [3]: 9
Ki [4]: 980 nM
Ki [5]: 25.8 nM
Ratio Ke [6]: 19
Ki (Mu-type opioid receptor): 2.84 nM
Ratio Ke [7]: 45
Ke [8]: 74.1 nM
Ke [9]: 176 nM

CC[C@H](C)[C@H](NC(=O)[C@H](CCCNC(=N)N)NC(=O)[C@H](CCCNC(=N)N)NC(=O)[C@H](CC(C)C)NC(=O)[C@H](Cc1ccccc1)NC(=O)CNC(=O)CNC(=O)CCc1c(C)cc(C(N)=O)cc1C)C(=O)N[C@@H](CCCNC(=N)N)C(=O)N1CCC[C@H]1C(=O)N[C@@H](CCCCN)C(N)=O
Ki [4]: 32 nM
Ki [5]: 129 nM
Ki (Mu-type opioid receptor): 44.9 nM

Cc1cc(O)cc(C)c1CCC(=O)NC1CSSCC(C(N)=O)NC(=O)[C@H](Cc2ccc([N+](=O)[O-])cc2)NC(=O)CNC1=O (stereo in doubt)
Ratio Ki [1]: 62
Ke [2]: 3.68 nM
Ratio Ki [3]: 2
Ki [4]: 299 nM
Ki [5]: 11.6 nM
Ratio Ke [6]: 6
Ki (Mu-type opioid receptor): 4.79 nM
Ratio Ke [7]: 17
Ke [8]: 22.6 nM
Ke [9]: 63.3 nM
